This is an account of results in ChEMBL document CHEMBL1126882, “Orally active central dopamine and serotonin receptor ligands: 5-, 6-, 7-, and 8-[[trifluoromethyl)sulfonyl]oxy]-2-(di-n-propylamino)tetralins and the formation of active metabolites in vivo” (J Med Chem, 1993).

Data set [1] relates to Rattus norvegicus. The data set can be described thus: Effective dose for half-maximal decrease in the accumulation of 5-hydroxytryptophan (5-HTP) in reserpinized rat brain striatal area by sc administration; Inactive. Format: functional, organism-based. An outline of the steps:
(§1)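 Male Sprague-Dawley rats (200-300 g) got reserpine 5 mg/kg sc 18 h before. The test drug (saline) was given sc or po (po rats fasted 18 h), with NSD 1015, 30 min before decapitation. DOPA and 5-HTP in limbic, striatal and hemispheral tissue were measured by HPLC-ED. ED50 (half-maximal decrease) was taken from 4-6-dose curves, with deviation estimated graphically from SEM.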

Data set [2] has as its system Rattus norvegicus. The data set can be described thus: Effective dose for half-maximal decrease in the accumulation of 5-hydroxytryptophan (5-HTP) in reserpinized rat brain hemispheral area by sc administration; Inactive. Format: functional, organism-based. Summed up:
as §1

The subject of data set [3] is Rattus norvegicus. The data set can be described thus: Effective dose for half-maximal decrease in the accumulation of 5-hydroxytryptophan (5-HTP) in reserpinized rat brain limbic area by sc administration; Inactive. Format: functional, organism-based. Summed up: as §1
Data set [4] has as its target T1, 5-hydroxytryptamine receptor 1A (Rattus norvegicus, UniProt P19327).
T1 sequence (P19327 whole entry): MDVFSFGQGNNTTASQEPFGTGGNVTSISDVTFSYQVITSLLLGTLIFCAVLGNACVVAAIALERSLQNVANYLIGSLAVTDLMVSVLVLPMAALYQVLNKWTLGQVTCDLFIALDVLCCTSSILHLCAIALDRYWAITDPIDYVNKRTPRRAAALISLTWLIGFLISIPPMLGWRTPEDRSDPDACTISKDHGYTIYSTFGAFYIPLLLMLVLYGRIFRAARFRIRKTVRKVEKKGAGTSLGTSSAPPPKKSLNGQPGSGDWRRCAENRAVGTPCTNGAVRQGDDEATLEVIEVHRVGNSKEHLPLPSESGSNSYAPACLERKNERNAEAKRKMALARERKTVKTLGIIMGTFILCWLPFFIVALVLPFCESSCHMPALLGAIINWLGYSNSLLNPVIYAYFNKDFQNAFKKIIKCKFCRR
The data set can be described thus: Binding affinity against 5-hydroxytryptamine 1A receptor in homogenated rat brain tissue, using by [3H]8-OH-DPAT as radioligand. It is filed as tissue-based. An outline of the steps: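 Rat brain homogenate was washed and preincubated in 50 mM Tris (pH 8.0) containing NaCl, CaCl2 and MgCl2, plus 10 μM pargyline. Nonspecific binding was defined with 10 μM 5-HT. Six drug concentrations (10⁻⁴-10⁻⁹ M) were tested, triplicate or single run. IC50 came from a semilog plot with linear regression.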

Data set [5] deals with T2, Dopamine receptor (Rattus norvegicus) (UniProt P25115+P19020+P30729+P18901+P61169). The data set can be described thus: Effective dose for half-maximal decrease in the accumulation of DOPA in reserpinized rat brain limbic area by sc administration. It is filed as functional, organism-based. An outline of the steps: as §1
Data set [6] concerns the target T2, Dopamine receptor (Rattus norvegicus). The data set can be described thus: Effective dose for half-maximal decrease in the accumulation of DOPA in reserpinized rat brain striatal area by sc administration. It is filed as functional, organism-based. An outline of the steps: as §1
For data set [7], the target named is T3, D(2) dopamine receptor (Rattus norvegicus, UniProt P61169). The data set can be described thus: Binding affinity against dopamine receptor D2 in homogenated rat brain tissue, using by ([3H]N00437) as radioligand. Format: tissue-based. Summed up:
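Striata from male Wistar rats were washed in Tris (pH 7.5) containing EDTA, KCl and CaCl2. Tissue (1.25 mg original) was incubated with 0.2 nM [3H]-N-0437 (final) for 90 min at 25 °C, then filtered and counted by scintillation. Nonspecific binding was defined with 1 μM 6,7-ADTN. IC50 was read from a hand-fitted sigmoid curve, in triplicate.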

In data set [8] the target is T2, Dopamine receptor (Rattus norvegicus). The data set can be described thus: (§2) Effective dose for half-maximal decrease in the accumulation of DOPA in reserpinized rat brain hemispheral area by sc administration; Inactive. It is filed as functional, organism-based. Summed up: as §1
For data set [9], the species on record is Rattus norvegicus. The data set can be described thus: DA agonist induced behavior was charecterised by increased locomotion, sniffing and licking.+ indicates low intensity of behavioral effect. It is filed as functional, organism-based. Summed up: (§3)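 Male Sprague-Dawley rats (200-300 g) given reserpine 5 mg/kg sc in the neck 18 h before testing. The test compound, in 0.9% saline, was given sc in the neck (n = 4-5). Rats were placed singly in photocell motility meters right after dosing. Counts were recorded over 30 min, alongside gross behavioural observation of 5-HT and DA signs. Statistics: ANOVA with Fischer's PLSD versus reserpine controls.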

For data set [10], the system named is Rattus norvegicus. The data set can be described thus: post-synaptic agonistic effects by increase in locomotor activity at the dose of 12.5 umol/kg, sc in reserpinized rat (p<0.005). It is filed as functional. An outline of the steps: as §3
The target in data set [11] is T3, D(2) dopamine receptor. The data set can be described thus: Binding affinity against dopamine receptor D2 in rat brain tissue using [3H]spiperone. Format: tissue-based. An outline of the steps: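 Rat striatal membranes were prepared in 50 mM potassium phosphate (pH 7.4). They were incubated with 0.5 nM [3H]spiperone (3 mg original tissue) for 10 min at 37 °C. Specific binding was defined with 10 μM 6,7-ADTN. Six drug concentrations (10⁻⁴-10⁻⁹ M) were tested, in triplicate or in a single experiment.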

The test system of data set [12] is Rattus norvegicus. The data set can be described thus: post-synaptic agonistic effects by increase in locomotor activity at the dose of 1.0 umol/kg, sc in reserpinized rat. Format: functional. Summed up:
as §3

In data set [13] the test system is Rattus norvegicus. The data set can be described thus: Effective dose for half-maximal decrease in the accumulation of 5-hydroxytryptophan (5-HTP) in reserpinized rat brain striatal area by sc administration. It is filed as functional. An outline of the steps: as §1
Data set [14] has as its system Rattus norvegicus. The data set can be described thus: Effective dose for half-maximal decrease in the accumulation of 5-hydroxytryptophan (5-HTP) in reserpinized rat brain hemispheral area by po administration. It is filed as functional. Summed up:
as §1

Data set [15] concerns Rattus norvegicus. The data set can be described thus: Effective dose for half-maximal decrease in the accumulation of 5-hydroxytryptophan (5-HTP) in reserpinized rat brain hemispheral area by sc administration. It is filed as functional. Summed up:
as §1

Data set [16] deals with Rattus norvegicus. The data set can be described thus: Effective dose for half-maximal decrease in the accumulation of 5-hydroxytryptophan (5-HTP) in reserpinized rat brain limbic area by po administration. It is filed as functional. An outline of the steps: as §1
Data set [17] concerns Rattus norvegicus. The data set can be described thus: Effective dose for half-maximal decrease in the accumulation of 5-hydroxytryptophan (5-HTP) in reserpinized rat brain limbic area by sc administration. Format: functional. An outline of the steps:
as §1

The subject of data set [18] is Rattus norvegicus. The data set can be described thus: Effective dose for half-maximal decrease in the accumulation of 5-hydroxytryptophan (5-HTP) in reserpinized rat brain striatal area by po administration. Format: functional. An outline of the steps: as §1
Data set [19] is described as follows: Half-lives were estimated from the elimination phase of the blood conc-time curve after oral administration. Format: ADME, organism-based. Conditions: rat, whole blood. Summed up:
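Male Sprague-Dawley rats (300 g) with arterial catheters were dosed 24 h after surgery. Doses: 40 μmol/kg po by gavage and 5 μmol/kg iv, or 20 po and 1 iv. Po rats were fasted 18 h. Blood was sampled from 5 min to 12 h and measured by GC-MS after extraction at pH 11 against an internal standard, samples in duplicate. AUC po/iv came from n = 4 per route. Half-life was read graphically from the oral elimination phase.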

For data set [20], the system named is Rattus norvegicus. Described as §2. Format: functional, organism-based. An outline of the steps: as §1
Data set [21] has as its system Rattus norvegicus. The data set can be described thus: Effective dose for half-maximal decrease in the accumulation of DOPA in reserpinized rat brain striatal area by sc administration; Inactive. It is filed as functional, organism-based. An outline of the steps: as §1
Data set [22] relates to Rattus norvegicus. The data set can be described thus: Effective dose for half-maximal decrease in the accumulation of DOPA in reserpinized rat brain limbic area by po administration; Partial response at the highest dose tested. Format: functional, organism-based. An outline of the steps: as §1
In data set [23] the test system is Rattus norvegicus. The data set can be described thus: Effective dose for half-maximal decrease in the accumulation of DOPA in reserpinized rat brain limbic area by sc administration; Inactive. It is filed as functional, organism-based. An outline of the steps:
as §1

Data set [24] relates to Rattus norvegicus. The data set can be described thus: Effective dose for half-maximal decrease in the accumulation of DOPA in reserpinized rat brain striatal area by po administration; Partial response at the highest dose tested. Format: functional, organism-based. An outline of the steps:
as §1

In data set [25] the test system is Rattus norvegicus. The data set can be described thus: post-synaptic agonistic effects by increase in locomotor activity at the dose of 0.2 umol/kg, sc in reserpinized rat (p<0.005). It is filed as functional. Summed up: as §3

The source made the active and inactive calls.

T3 sequence (P61169 whole entry): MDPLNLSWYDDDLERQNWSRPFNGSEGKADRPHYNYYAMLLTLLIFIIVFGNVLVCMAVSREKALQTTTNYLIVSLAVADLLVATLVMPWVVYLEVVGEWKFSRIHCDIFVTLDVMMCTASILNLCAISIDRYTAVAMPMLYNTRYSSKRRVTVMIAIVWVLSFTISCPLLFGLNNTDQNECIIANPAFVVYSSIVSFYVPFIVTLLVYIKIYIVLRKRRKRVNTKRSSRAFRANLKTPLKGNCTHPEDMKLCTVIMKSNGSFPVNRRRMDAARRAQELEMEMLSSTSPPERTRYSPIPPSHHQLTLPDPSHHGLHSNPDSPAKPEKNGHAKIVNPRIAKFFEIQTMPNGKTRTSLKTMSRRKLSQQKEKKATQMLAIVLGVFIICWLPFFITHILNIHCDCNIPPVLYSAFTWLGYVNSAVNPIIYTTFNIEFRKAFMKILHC

Usually ED50 stands for the dose at which the effect has come halfway, by size or by number of responders. The Ki is a dissociation constant, usually derived from enzyme kinetics or from competition with a known ligand. Read a high Ki as weaker binding. As for `CCCN(CCC)C1CCc2cc(OS(=O)(=O)C(F)(F)F)ccc2C1` (stereo not drawn), the ED50 result (in the data set with Rattus norvegicus [1]; in the data set on Rattus norvegicus [2]; in the data set with Rattus norvegicus [3]; in data set [8]) was “inactive” each time. Moreover, the inhibitory constant (Ki) was determined as 16000 nM in data set [4], 99 nM on D(2) dopamine receptor [7] and 1570 nM at D(2) dopamine receptor [11]. Further, the values for the ED50 in data set [5] and in [6] were 2 µmol/kg and 1.3 µmol/kg, respectively. For the same compound, the Behavioral syndrome entry in the data set filed under Rattus norvegicus [9] was “Partially active”. Further, the Counts/30 with Rattus norvegicus [10] came out at 80 min.

With `CCCN(CCC)C1CCc2ccc(O)cc2C1` (stereo not drawn), the ED50 entry (in the data set with Rattus norvegicus [1]; with Rattus norvegicus [2]; with Rattus norvegicus [3]; in data set [8]) was “inactive” throughout. The compound further came in with a Ki in [4] of 2800 nM. Besides, the ED50 in data set [5] and in data set [6] was 0.03 µmol/kg throughout. For the same compound, in the data set listed under Rattus norvegicus [9], the Behavioral observation result was “Partially active”. The same compound displayed a Counts/30 in the data set on Rattus norvegicus [12] of 160 counts/30 min.

The half-life is the time needed for the level to fall by half in the phase considered. Regarding `CCCN(CCC)C1CCc2cccc(O)c2C1` (stereo not drawn) [8-OH-DPAT], the ED50 turned out to be 0.04 µmol/kg in the data set on Rattus norvegicus [13]; 7.6 µmol/kg in the data set on Rattus norvegicus [14]; 0.07 µmol/kg in the data set on Rattus norvegicus [15]; 3 µmol/kg in the data set with Rattus norvegicus [16]; 0.05 µmol/kg in the data set with Rattus norvegicus [17]; 7.9 µmol/kg in the data set on Rattus norvegicus [18]. In addition, the ED50 entry in the data set on Rattus norvegicus [22] and in the data set with Rattus norvegicus [24] was “Weak activity” in each case. In addition, the half-life in data set [19] is 1.2 h. The ED50 result in the data set on Rattus norvegicus [20], with Rattus norvegicus [21] and in the data set on Rattus norvegicus [23] was “inactive” throughout. Besides, the Counts/30 in the data set with Rattus norvegicus [25] worked out at 66 counts/30 min.
